Source: ChEMBL document CHEMBL1133465, “[Pro(3)]Dyn A(1-11)-NH(2): a dynorphin analogue with high selectivity for the kappa opioid receptor” (J Med Chem, 2000)

Legend:
[1] = target: T1, Kappa-type opioid receptor (Homo sapiens, UniProt P41145); assay: Binding affinity of Opioid receptor kappa 1 to cloned human opioid receptor in CHO cell membrane.; format: cell-based
Method in brief: (§1)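 Membranes from CHO cells stably expressing cloned human µ, δ or κ receptors in 50 mM Tris-HCl pH 7.8 with EGTA, MgCl2 and protease inhibitors. 50-100 µg protein with 1.0 nM [3H]diprenorphine, 60 min at room temperature. Filtered on PEI/BSA-treated GF/B and counted by scintillation. Nonspecific binding with 10 µM naloxone. Four-parameter one-site fit, Ki by Cheng-Prusoff.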

[2] = species on record: Cavia porcellus; assay: Antagonist activity determined in the guinea pig assay against U50,488 at 1 uM; format: functional
Method in brief: (§2)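 Electrically stimulated guinea pig ileum. Antagonist held at a fixed concentration of 1 µM. IC50 of the reference agonist (U50,488 or [D-Ala3]Dyn A(1-11)-NH2, as the line names) was measured with and without antagonist. Ke was calculated from the shift.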

[3] = species on record: Cavia porcellus; assay: Antagonist activity determined in the guinea pig assay against [D-Ala3] Dyn A (1-11)-NH2 at 1 uM; format: functional; method in brief: as §2
[4] = Antagonist activity determined in the [35S]GTP-gamma-S, binding assay relative to 25 nM [D-Ala3] Dyn A (1-11)-NH2.; format: functional
[5] = Antagonist activity determined in the [35S]GTP-gamma-S, binding assay relative to 50 nM U50,488; format: functional
[6] = target: T1, Kappa-type opioid receptor; assay: Binding affinity towards cloned human Opioid receptor kappa 1 in CHO cell membranes.; format: cell-based
[7] = target: T2, Delta-type opioid receptor (Homo sapiens, UniProt P41143); assay: (§3) Binding affinity towards cloned human Opioid receptor delta 1 in CHO cell membranes.; format: cell-based; method in brief: as §1
[8] = target: Mu-type opioid receptor (Homo sapiens, UniProt P35372); assay: Binding affinity towards cloned human Opioid receptor mu 1 in CHO cell membranes.; format: cell-based; method in brief: as §1
[9] = target: T1, Kappa-type opioid receptor; assay: Binding affinity at Opioid receptor kappa 1 by to cloned human opioid receptors expressed in CHO cell membranes
Method in brief: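 Membranes from CHO cells stably expressing cloned human κ receptor; 50-100 µg protein in 50 mM Tris-HCl pH 7.8 with EGTA, MgCl2 and protease inhibitors. […] Nonspecific binding with 10 µM naloxone. Filtration and scintillation counting; Ki by Cheng-Prusoff.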

[10] = species on record: Cavia porcellus; assay: Tested for agonist or antagonist properties in guinea pig ileum by (GPI) assay.
[11] = species on record: Cavia porcellus; assay: Tested for agonist or antagonist properties in guinea pig ileum a (GPI) assay.; format: functional, organism-based
[12] = target: T2, Delta-type opioid receptor; assay: as §3; format: cell-based; remark: listed apart in the source
Method in brief: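 Membranes from CHO cells stably expressing cloned human δ receptor; 50-100 µg protein. […] Nonspecific binding with 10 µM naloxone. Filter-bound counts; Ki via Cheng-Prusoff from a one-site fit.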

[13] = target: T1, Kappa-type opioid receptor; assay: Human kOpioid receptor kappa 1 mediated stimulation of [35S]- GTPgammaS binding in CHO cells (Agonist potency).; format: cell-based
Method in brief: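 Human κ-CHO membranes (50-150 µg) with 80-100 pM [35S]GTPγS, 30 µM GDP and 100 mM NaCl in Tris-HCl pH 7.8; 1 h at 30 °C, then filtration and counting. EC50 from a nonlinear fit of an agonist concentration series. Maximal response at 10 µM expressed relative to U50,488 (100%).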

[14] = species on record: Cavia porcellus; assay: Tested for antagonist activity in guinea pig ileum by (GPI) assay.; format: functional, organism-based
Method in brief: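 Electrically evoked contractions of guinea pig ileum. Ke calculated from IC50 of reference agonist (U50,488 or [D-Ala3]Dyn A(1-11)-NH2), measured with and without a fixed concentration of antagonist.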

[15] = Tested for maximum agonist response at concentration 10 uM, relative to that with standard agonist U50,488.; format: functional
Method in brief: (§4)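 κ-expressing CHO membranes (50-150 µg) in 50 mM Tris HCl pH 7.8 with 80-100 pM [35S]GTPγS, 30 µM GDP, 100 mM NaCl and 5.0 mM MgCl2, 1 h at 30 °C. Filtered and counted. Agonist concentration series gave EC50 by nonlinear regression. Maximal response at 10 µM expressed relative to U50,488 set as 100%.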

[16] = target: T1, Kappa-type opioid receptor; assay: Human Opioid receptor kappa 1 mediated stimulation of [35S]- GTPgammaS binding in CHO cells (Agonist potency).; format: cell-based; method in brief: as §4

Sequence of Mu-type opioid receptor (P35372 whole entry): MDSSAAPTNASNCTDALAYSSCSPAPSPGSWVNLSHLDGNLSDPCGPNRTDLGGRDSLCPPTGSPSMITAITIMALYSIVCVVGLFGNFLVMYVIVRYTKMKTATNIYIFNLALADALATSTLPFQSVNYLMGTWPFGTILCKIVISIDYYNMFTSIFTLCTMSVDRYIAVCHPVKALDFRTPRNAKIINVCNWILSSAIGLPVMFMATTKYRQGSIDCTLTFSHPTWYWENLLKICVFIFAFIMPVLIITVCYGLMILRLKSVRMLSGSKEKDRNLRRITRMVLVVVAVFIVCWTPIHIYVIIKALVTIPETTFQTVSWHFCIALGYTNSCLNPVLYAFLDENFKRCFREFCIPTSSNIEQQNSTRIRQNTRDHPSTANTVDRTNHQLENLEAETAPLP
T1 sequence (P41145 whole entry): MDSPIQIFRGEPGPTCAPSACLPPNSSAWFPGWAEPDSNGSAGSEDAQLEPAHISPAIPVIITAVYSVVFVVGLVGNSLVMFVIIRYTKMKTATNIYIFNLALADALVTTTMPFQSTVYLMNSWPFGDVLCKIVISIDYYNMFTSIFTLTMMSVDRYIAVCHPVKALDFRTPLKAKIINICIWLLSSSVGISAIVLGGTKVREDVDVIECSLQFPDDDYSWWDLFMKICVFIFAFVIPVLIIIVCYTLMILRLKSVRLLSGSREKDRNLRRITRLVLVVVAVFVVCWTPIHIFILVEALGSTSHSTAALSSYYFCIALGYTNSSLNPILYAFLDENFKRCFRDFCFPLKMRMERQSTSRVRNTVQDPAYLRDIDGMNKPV
T2 sequence (P41143 whole entry): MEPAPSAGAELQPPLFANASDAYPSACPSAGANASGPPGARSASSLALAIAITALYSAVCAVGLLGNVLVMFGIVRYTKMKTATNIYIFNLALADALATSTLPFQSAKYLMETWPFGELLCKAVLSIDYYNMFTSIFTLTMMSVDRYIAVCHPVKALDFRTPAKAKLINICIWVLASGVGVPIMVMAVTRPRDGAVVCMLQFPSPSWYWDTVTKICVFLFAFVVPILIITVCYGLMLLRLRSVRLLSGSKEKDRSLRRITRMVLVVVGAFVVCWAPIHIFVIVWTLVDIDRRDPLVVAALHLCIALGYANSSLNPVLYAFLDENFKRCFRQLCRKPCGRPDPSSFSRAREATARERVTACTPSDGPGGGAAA

SMILES	IC50 [5] [nM]	Ki [6] [nM]	Ki [7] [µM]	Ki [8] [nM]	also measured
CC[C@@H](C)[C@@H](NC(=O)CNC(=O)[C@@H](N)Cc1ccc(O)cc1)C(=O)N[C@@H](Cc1ccccc1)C(=O)N[C@@H](CC(C)C)C(=O)N[C@@H](CCCN=C(N)N)C(=O)N[C@@H](CCCN=C(N)N)C(=O)N[C@H](C(=O)N[C@@H](CCCN=C(N)N)C(=O)N1CCC[C@H]1C(=O)N[C@@H](CCCCN)C(N)=O)[C@@H](C)CC	–	–	–	–	Ki [1]: 55 nM
Oc1ccc2c3c1O[C@H]1c4[nH]c5c(c4C[C@@]4(O)[C@@H](C2)N(CC2CC2)CC[C@]314)C[C@@]1(O)[C@H]2Cc3ccc(O)c4c3[C@@]1(CCN2CC1CC1)[C@H]5O4 [NORBINALTORPHIMINE]	4.6	–	–	–	Ke [2]: 0.357 nM; Ke [3]: 0.572 nM; IC50 [4]: 4.7 nM
CC[C@H](C)[C@H](NC(=O)[C@H](CCCN=C(N)N)NC(=O)[C@H](CCCN=C(N)N)NC(=O)[C@H](CC(C)C)NC(=O)[C@H](Cc1ccccc1)NC(=O)[C@H]1CCCN1C(=O)CNC(=O)[C@@H](N)Cc1ccc(O)cc1)C(=O)N[C@@H](CCCN=C(N)N)C(=O)N1CCC[C@H]1C(=O)N[C@@H](CCCCN)C(N)=O	2200	160	7.1	8300	–
CC[C@H](C)[C@H](NC(=O)[C@H](CCCN=C(N)N)NC(=O)[C@H](CCCN=C(N)N)NC(=O)[C@H](CC(C)C)NC(=O)[C@H](Cc1ccccc1)NC(=O)[C@@H]1CCCN1C(=O)CNC(=O)[C@@H](N)Cc1ccc(O)cc1)C(=O)N[C@@H](CCCN=C(N)N)C(=O)N1CCC[C@H]1C(=O)N[C@@H](CCCCN)C(N)=O	380	2.7	8.8	5700	Ki [9]: 7.5 nM; IC50 [4]: 1400 nM
CC[C@H](C)[C@H](NC(=O)[C@H](CCCN=C(N)N)NC(=O)[C@H](CCCN=C(N)N)NC(=O)[C@H](CC(C)C)NC(=O)[C@H](Cc1ccccc1)NC(=O)[C@@H](C)NC(=O)CNC(=O)[C@@H](N)Cc1ccc(O)cc1)C(=O)N[C@@H](CCCN=C(N)N)C(=O)N1CCC[C@H]1C(=O)N[C@@H](CCCCN)C(N)=O	–	–	–	–	IC50 [10]: 2.38 nM
CC[C@H](C)[C@H](NC(=O)[C@H](CCCNC(=N)N)NC(=O)[C@H](CCCNC(=N)N)NC(=O)[C@H](CC(C)C)NC(=O)[C@H](Cc1ccccc1)NC(=O)CNC(=O)[C@@H]1CCCN1C(=O)[C@@H](N)Cc1ccc(O)cc1)C(=O)N[C@@H](CCCNC(=N)N)C(=O)N1CCC[C@H]1C(=O)N[C@@H](CCCCN)C(N)=O	760	94	6.8	3200	–
CCC[C@H](NC(=O)[C@H](Cc1ccccc1)NC(=O)CNC(=O)CNC(=O)[C@H](Cc1ccc(O)cc1)NCc1ccccc1)C(=O)N[C@@H](CCCN=C(N)N)C(=O)N[C@@H](CCCN=C(N)N)C(=O)N[C@H](C(=O)N[C@@H](CCCN=C(N)N)C(=O)N1CCCC1C(=O)N[C@@H](CCCCN)C(N)=O)[C@@H](C)CC (stereo in doubt)	–	–	–	–	IC50 [11]: 990 nM
CC[C@H](C)[C@H](NC(=O)[C@H](CCCN=C(N)N)NC(=O)[C@H](CCCN=C(N)N)NC(=O)[C@H](CC(C)C)NC(=O)[C@H](Cc1ccccc1)NC(=O)CNC(=O)[C@H]1CCCN1C(=O)[C@@H](N)Cc1ccc(O)cc1)C(=O)N[C@@H](CCCN=C(N)N)C(=O)N1CCC[C@H]1C(=O)N[C@@H](CCCCN)C(N)=O	940	65	3.9	1700	–
CC[C@H](C)[C@H](NC(=O)[C@H](CCCN=C(N)N)NC(=O)[C@H](CCCN=C(N)N)NC(=O)[C@H](CC(C)C)NC(=O)[C@H](Cc1ccccc1)NC(=O)CNC(=O)CNC(=O)[C@@H](N)Cc1ccc(O)cc1)C(=O)N[C@@H](CCCN=C(N)N)C(=O)N1CCC[C@H]1C(=O)N[C@@H](CCCCN)C(N)=O	–	0.074	–	7.6	Ki [12]: 2.9 nM; EC50 [13]: 0.74 nM; IC50 [14]: 0.376 nM; Max agonist response [15]: 73%
CC[C@H](C)[C@H](NC(=O)[C@H](CCCNC(=N)N)NC(=O)[C@H](CCCNC(=N)N)NC(=O)[C@H](CC(C)C)NC(=O)[C@H](Cc1ccccc1)NC(=O)[C@@H](C)NC(=O)CNC(=O)[C@@H](N)Cc1ccc(O)cc1)C(=O)N[C@@H](CCCNC(=N)N)C(=O)N1CCC[C@H]1C(=O)N[C@@H](CCCCN)C(N)=O	–	0.15	–	67	EC50 [16]: 6.1 nM
